Rows were chosen to be rich in hits. Some 1.5% of all compounds tested hit in one or more screens of this group.
Pemphigus Ab inh: inhibitors of pemphigus antibody binding to DSG3, primary screen, biochemical, bead-based, flow cytometry, scFv-GFP; Desmoglein-3 (Homo sapiens), P32926; DSG3-coupled beads, scFv-anti-DSG3-GFP binding; active compounds read low; binding (percent of control), % at 10 µM; 310,000 compounds, 0.48% hits;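 active = binding more than 3 SD below its plate's average and above zero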;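 note: hits lower antibody fragment binding to DSG3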
HDAC3 inh: HDAC3 deacetylase inhibitors, primary screen, biochemical, fluorescence, cell-free homogeneous. inhibition, % at 8.3 µM. recombinant HDAC3, fluorogenic peptide/trypsin coupled. AID 2718, 2010. 320,000 compounds, 0.15% hits. Histone deacetylase 3 (Homo sapiens), O15379; in the data active = inhibition above about 26%, passing the limit was not always enough
Target sequence (O15379 whole entry, looked up): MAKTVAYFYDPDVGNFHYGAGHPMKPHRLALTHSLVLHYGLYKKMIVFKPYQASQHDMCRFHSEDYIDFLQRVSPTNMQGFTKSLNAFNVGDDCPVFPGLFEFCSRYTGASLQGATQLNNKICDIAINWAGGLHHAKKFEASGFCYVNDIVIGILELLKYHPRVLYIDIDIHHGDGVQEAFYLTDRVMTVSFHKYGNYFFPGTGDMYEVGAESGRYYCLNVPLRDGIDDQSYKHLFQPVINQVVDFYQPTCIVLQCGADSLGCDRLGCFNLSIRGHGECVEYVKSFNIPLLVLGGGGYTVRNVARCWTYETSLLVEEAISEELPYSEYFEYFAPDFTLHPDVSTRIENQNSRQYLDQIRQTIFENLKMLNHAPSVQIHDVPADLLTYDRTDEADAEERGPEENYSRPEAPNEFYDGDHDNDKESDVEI
Arr AP2 block: inhibitors of beta-arrestin/AP2 binding, primary screen, biochemical, GPCR trafficking, flow cytometry; AID 504490, 2011; inhibition, % at 10 µM; beta-arrestin 1 C-terminal peptide binding to AP2 beta2-adaptin appendage (human); FITC-arrestin peptide / GST-AP2 beads; AP2 beta2 appendage carries R879A mutation; 340,000 compounds, 0.31% hits;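 active = inhibition above a set limit, near 3 SD of compounds lacking own fluorescence, cut at about 54% in these data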
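Measured by: flow cytometry, FL1 (488/535 nm); Material: AP2 appendage R879A on GSH beads; Evaluation: percent response; Timing: pre-incubation 12 min, peptide binding 1 h, room temperature; Also added: 50 nM FITC-arrestin peptide; Medium: PBS with 0.05% Tween 20 and 0.1% BSA.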
LANA-H2A inh: blockers of LANA interaction with H2A/H2B – biochemical, FP readout, HTS, primary screen; cell-free LANA-H2A/H2B peptide, fluorescence polarization; 320,000 compounds, 0.6% hits; inhibition, % (no concentration beside the values); AID 2629, 2010; in the data active = inhibition mostly above about 10%, no sharp cut-off; inactive = mostly below about 6.7%
T cell HTS: modulators of CD8 T cell-vesicle binding, primary screen, mouse 2C CD8+ T cells, flow cytometry | 2C CD8+ T cell-vesicle binding; active compounds read low | response (vesicle binding), % at 7 µM | 330,000 compounds, 0.068% hits | AID 2052, 2009;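 active = response, share of CD8 T cells binding vesicles, and their 90th percentile fluorescence all below set limits, cut at about 80% in these data, passing the limit was not always enough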;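 note: values below 100% mean blocked vesicle binding to the CD8+ T cells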
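Assay system: 2C TCR transgenic mouse naive CD8+ T cells, MACS-purified | Read-out: CD8+ gate FL2 mean fluorescence as % of same-row positive control | Signal: High-throughput flow cytometry with anti-B7-1 and anti-CD8 staining | Timing: Binding step 1.5 h, 37 °C, antibody labelling 20 min, ice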
Hits are given with their value.

`O=C(CSc1cn[nH]n1)Nc1ccccc1C(F)(F)F` gave Pemphigus Ab inh inactive, HDAC3 inh inactive, Arr AP2 block inactive, LANA-H2A inh inactive and T cell HTS inactive.
Cc1cc(NS(=O)(=O)c2c(C)c(C)cc(C)c2C)no1 was read as Pemphigus Ab inh inactive, HDAC3 inh inactive, Arr AP2 block inactive, LANA-H2A inh inactive and T cell HTS inactive.
Screening c1ccc2c(c1)Oc1ccccc1S2 returned Pemphigus Ab inh inactive, HDAC3 inh inactive, Arr AP2 block inactive, LANA-H2A inh 42 and T cell HTS inactive.
`CCOc1ccc(NC(=O)C(c2ccccn2)N(C(=O)CCl)c2ccc(F)cc2)cc1` (stereo not drawn) gave Pemphigus Ab inh inactive, HDAC3 inh inactive, Arr AP2 block inactive, LANA-H2A inh 33 and T cell HTS inactive.
`Cc1nc(NC(=O)/C=C/c2ccco2)sc1C` gave Pemphigus Ab inh -3.5, HDAC3 inh inactive, Arr AP2 block inactive, LANA-H2A inh inactive and T cell HTS inactive.
`C=CC[C@H](CC(=O)N(CCO)Cc1ccccc1)C(=O)N[C@H](COC(=O)[C@@H](CC=C)CC(=O)OC(C)(C)C)Cc1ccccc1` gave Pemphigus Ab inh inactive, HDAC3 inh 29.6, Arr AP2 block inactive, LANA-H2A inh inactive and T cell HTS inactive.
Screening Cc1ccccc1N1CC2=C(C1=O)C(c1ccccc1)NC(=O)N2C (stereo not drawn) returned Pemphigus Ab inh inactive, HDAC3 inh inactive, Arr AP2 block inactive, LANA-H2A inh inactive and T cell HTS inactive.
N#C/C(=C\c1ccc(/C=C(/C#N)c2nn(CCO)c(N)c2C#N)cc1)c1nn(CCO)c(N)c1C#N was read as Pemphigus Ab inh 86, HDAC3 inh inactive, Arr AP2 block inactive, LANA-H2A inh inactive and T cell HTS inactive.
COc1ccc(Cc2nnc(N/N=C/c3ccc(N(C)C)cc3)[nH]c2=O)cc1OC was read as Pemphigus Ab inh 77, HDAC3 inh inactive, Arr AP2 block inactive, LANA-H2A inh inactive and T cell HTS inactive.
`CCOc1ncccc1C(=O)OCC(=O)Nc1cc(S(=O)(=O)N2CCOCC2)ccc1Cl` gave Pemphigus Ab inh inactive, HDAC3 inh inactive, Arr AP2 block inactive, LANA-H2A inh inactive and T cell HTS inactive.
`Cc1cc(NC(=O)C2CCN(S(=O)(=O)Cc3ccccc3)CC2)ccc1-n1cnnn1` gave Pemphigus Ab inh inactive, HDAC3 inh inactive, Arr AP2 block inactive, LANA-H2A inh 43 and T cell HTS inactive.
For Cc1cc(OCCCC(=O)NCCc2nnc3ccccn23)ccc1Cl the results were HDAC3 inh inactive, Arr AP2 block inactive, LANA-H2A inh inactive and T cell HTS inactive.
For O=C(CCc1nc2ccccc2c(=O)[nH]1)OCc1ccc(-c2ccccc2)cc1 the results were Pemphigus Ab inh 7.9, HDAC3 inh inactive, Arr AP2 block inactive, LANA-H2A inh inactive and T cell HTS inactive.
`Cc1ccc2cc(-c3noc(C4CCCCC4)n3)c(=O)[nH]c2c1` gave Pemphigus Ab inh -17.9, HDAC3 inh inactive, Arr AP2 block inactive, LANA-H2A inh inactive and T cell HTS inactive.
`CCOC(=O)c1ccc(N2CSC3=C(C#N)C(c4cccs4)CC(=O)N3C2)cc1` (stereo not drawn) gave Pemphigus Ab inh inactive, HDAC3 inh 31, Arr AP2 block inactive, LANA-H2A inh inactive and T cell HTS inactive.
`O=C(COC(=O)C1CC2CCCC(C1)C2=O)Nc1ccc(Cl)cn1` (stereo not drawn) gave Pemphigus Ab inh inactive, Arr AP2 block inactive and T cell HTS inactive.
For C[C@H]1CN([C@@H](C)CO)C(=O)c2cc(NC(=O)Cc3ccccc3)ccc2O[C@H]1CN(C)Cc1ccccc1 the results were Pemphigus Ab inh inactive, HDAC3 inh inactive, Arr AP2 block inactive, LANA-H2A inh inactive and T cell HTS inactive.
`COc1ccc(C(=O)/C=C/Nc2ccc(S(N)(=O)=O)cc2)cc1OC` gave Pemphigus Ab inh 71, HDAC3 inh inactive, Arr AP2 block inactive, LANA-H2A inh inactive and T cell HTS inactive.
`COc1ccc(C(CNC(=O)c2cccc(S(=O)(=O)N3CCOCC3)c2)N2CCCC2)cc1` (stereo not drawn) gave HDAC3 inh inactive, Arr AP2 block inactive, LANA-H2A inh 11 and T cell HTS inactive.
For O=C([C@@H]1Cc2ccccc2CN1)N1CCN(Cc2ccccc2)CC1 the results were Pemphigus Ab inh inactive, HDAC3 inh inactive, Arr AP2 block inactive, LANA-H2A inh inactive and T cell HTS inactive.
Screening NC(=O)CC(c1ccccc1)c1ccc2c(c1)OCO2 (stereo not drawn) returned Pemphigus Ab inh inactive, HDAC3 inh inactive, Arr AP2 block inactive, LANA-H2A inh inactive and T cell HTS inactive.
Screening CCOc1ccc(/C=N/n2c(C)nc3ccccc3c2=O)cc1 returned Pemphigus Ab inh 68, HDAC3 inh inactive, Arr AP2 block inactive, LANA-H2A inh inactive and T cell HTS inactive.
`Cc1n[nH]c(=O)c2c(NC(=O)CSc3nnc(-c4ccco4)n3C)oc(C)c12` gave Pemphigus Ab inh inactive, HDAC3 inh inactive, Arr AP2 block inactive, LANA-H2A inh 92.4 and T cell HTS inactive.
Screening Cc1ccc(NC(=O)CN2C(=O)NC(Cc3ccccc3)C2=O)cc1Cl (stereo not drawn) returned HDAC3 inh inactive, Arr AP2 block inactive, LANA-H2A inh inactive and T cell HTS inactive.
For O=C(COc1ccc2ccccc2c1Br)N1CCCCC1 the results were Pemphigus Ab inh inactive, HDAC3 inh inactive, Arr AP2 block inactive, LANA-H2A inh inactive and T cell HTS inactive.
For COc1ccc(CCNC(=O)COc2ccc(-c3ccc(C)cc3)cc2)cc1OC the results were Pemphigus Ab inh 83, HDAC3 inh inactive, Arr AP2 block inactive, LANA-H2A inh inactive and T cell HTS inactive.
`CC1(C)CC(NS(=O)(=O)c2ccc3ccccc3c2)CC(C)(C)N1` gave Pemphigus Ab inh 32.8, HDAC3 inh inactive, Arr AP2 block inactive, LANA-H2A inh inactive and T cell HTS inactive.
CCC(=O)N1CCN(c2ccc(NC(=S)NC(=O)c3cc4ccccc4o3)cc2)CC1 was read as Pemphigus Ab inh inactive, HDAC3 inh inactive, Arr AP2 block inactive, LANA-H2A inh 94 and T cell HTS inactive.
O=C(NCc1cccnc1)c1ccc(-c2ccc(Cl)cc2)o1 was read as Pemphigus Ab inh 57.7, HDAC3 inh inactive, LANA-H2A inh inactive and T cell HTS inactive.
Screening O=C(CCc1cn2ccccc2n1)NC1CCCc2c1cnn2-c1ccccc1F (stereo not drawn) returned Pemphigus Ab inh inactive, HDAC3 inh inactive, Arr AP2 block inactive, LANA-H2A inh inactive and T cell HTS inactive.
For O=C(CN1C(=O)NC2(CCCC2)C1=O)Nc1ccc(F)cc1 the results were Pemphigus Ab inh inactive, HDAC3 inh inactive, Arr AP2 block inactive, LANA-H2A inh inactive and T cell HTS inactive.

Source: PubChem (several laboratories)
